Screening results as filed in PubChem.
Casp6 inh = human caspase-6 inhibitors, primary screen, biochemical, VEID-R110 fluorescence, single point, set 2 | purified caspase-6, Z-VEID-R110 cleavage fluorescence | inhibition, % at 12.5 µM | 0.53% of 350,000 active | AID 686996, 2013 | P55212;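 active = mean inhibition across replicates at least about 35%, with every replicate also reaching that limit, limit read from the data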
Target sequence (P55212 24-179 limits assumed): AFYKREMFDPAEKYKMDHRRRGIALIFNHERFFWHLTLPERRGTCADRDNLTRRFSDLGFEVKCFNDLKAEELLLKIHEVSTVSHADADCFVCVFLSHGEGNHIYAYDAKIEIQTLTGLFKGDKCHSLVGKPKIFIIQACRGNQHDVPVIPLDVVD
Target sequence (P55212 194-293 limits assumed): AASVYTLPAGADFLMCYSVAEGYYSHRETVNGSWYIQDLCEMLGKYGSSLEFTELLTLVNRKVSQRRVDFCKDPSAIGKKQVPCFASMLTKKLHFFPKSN
ASAP1 GAP inh = inhibitors of human ASAP1 ArfGAP activity, primary screen, biochemical, fluorescence polarization; ASAP1-stimulated ARF1 GTP hydrolysis, GDP FP detection; inhibition, % at 16.5 µM; 0.19% of 360,000 active; in the data active = inhibition above about 25%
ARFGAP1 inhibitor = inhibitors of rat ARFGAP1 GAP activity, primary screen, biochemical, fluorescence polarization, GDP tracer | Arfgap1-stimulated ARF1 GTP hydrolysis, GDP FP detection | ADP-ribosylation factor GTPase-activating protein 1 (Rattus norvegicus), Q62848 | 0.26% of 360,000 active | inhibition, % at 16.5 µM;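 active = inhibition above a per-plate limit, mean inhibition of low control wells plus 3 SD, cut at about 25% in these data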
Target sequence (Q62848 1-136 limits assumed): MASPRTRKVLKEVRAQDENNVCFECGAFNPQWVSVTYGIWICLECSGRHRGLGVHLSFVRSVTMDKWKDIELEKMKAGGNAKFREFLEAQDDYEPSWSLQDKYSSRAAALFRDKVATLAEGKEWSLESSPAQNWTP
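Assay system: Rat Arfgap1 GAP domain (His6, aa 1-136), purified enzyme | Buffer or medium: HEPES 25 mM pH 7.5, NaCl 150 mM, MgCl2, DTT | Schedule: GTP hydrolysis reaction 2 h at 25 °C | Signal: FP of antibody-bound GDP Alexa 633 tracer, ex 620/em 688 nm | Measure: Percent inhibition of Arfgap1-stimulated GTP hydrolysis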
TDP2 inh = human TDP2 enzyme inhibitors, primary screen, biochemical, epi absorbance, recombinant enzyme; Tyrosyl-DNA phosphodiesterase 2 (Homo sapiens), O95551; T5PNP hydrolysis, p-nitrophenol absorbance 415 nm; inhibition, % at 12.8 µM; 0.34% of 370,000 active; AID 720702, 2013;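 active = inhibition above the mean of all tested compounds plus 3 SD, set per campaign, cut at about 25% in these data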
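Test system: Human TDP2 enzyme | Reagent: 5 mM T5PNP | Compound dosing: 12.8 µM single point, 1% DMSO | Incubation: Enzyme reaction with compound for 2 h at 37 °C | Technique: p-Nitrophenol epi absorbance | Read-out: % inhibition relative to enzyme-containing and enzyme-free wells | Benchmarks: High control without enzyme, low control DMSO plus TDP2 | Replicates: Singlicate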
LEDGF integ inh = blockers of LEDGF/p75-dependent integrase strand transfer – biochemical, TR-FRET, high throughput, primary screen | HIV-1 integrase (with human LEDGF/p75) | inhibition, % at 3.7 µM | 0.64% of 370,000 active | TR-FRET IN-LEDGF/p75 DNA integration, Eu/Cy5 | AID 743269, 2014;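 active = inhibition above the screen-wide mean plus 3 SD, cut at about 13% in these data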;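 also: signal is the Cy5 over europium emission ratio at 671 and 618 nm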
IN multimer up = HIV-1 IN multimer formation enhancers, counter-screen for LEDGF/p75 integration inhibitor project, biochemical, TR-FRET. 17% of 2,000 active. TR-FRET HIV-1 integrase multimerization. shares compounds with LEDGF integ inh. activation, % at 7.7 µM. AID 1053131, 2014; in the data active = activation above about 8.9%
TR-FRET interf = TR-FRET optical interference artefacts, confirmation, artefact control for LEDGF/p75-dependent integration inhibitor project, biochemical, HIV-1 IN multimerization | shares compounds with LEDGF integ inh | TR-FRET optical interference counterscreen | inhibition, % at 7.7 µM | 2,000 tested, under 10 active;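 active = inhibition above the mean over all tested compounds plus 3 SD, which no compound reached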
IN-LEDGF confirm = inhibitors of HIV-1 IN-LEDGF/p75 DNA integration, confirmation, biochemical, TR-FRET | shares compounds with LEDGF integ inh | 36% of 2,000 active | inhibition, % at 3.7 µM | TR-FRET LEDGF/p75-dependent HIV-1 integration; in the data active = inhibition above about 14%
Large screens that a line does not name were inactive (follow-up assays come after a bar, where shown). The list is not random: actives were taken first. Their share in the collection is about 1.3%.

Cc1noc(C)c1C(=O)Nc1ccccc1-c1ccccc1	LEDGF integ inh 27 (no result: Casp6 inh) | IN multimer up inactive | TR-FRET interf inactive | IN-LEDGF confirm inactive
Cc1ccc(-c2csc3ncn(Cc4ccc(C(=O)O)cc4)c(=O)c23)cc1C	none
COc1ccc(NC(=O)CN2CCC(NC(=O)C3CCCCC3)CC2)c([N+](=O)[O-])c1	LEDGF integ inh 18 | IN multimer up inactive | TR-FRET interf inactive | IN-LEDGF confirm inactive
O=C(COC(=O)Cc1ccsc1)NCc1ccc(Cl)cc1	none
Cc1cc(C)c2cc(N)c(Cl)nc2n1	none
O=Cc1ccc(/C=C2\c3ccccc3C(=O)N2c2ccccc2)o1	LEDGF integ inh 38 | IN multimer up inactive | TR-FRET interf inactive | IN-LEDGF confirm 20
CCOCC(=O)OCC(=O)NC12CC3CC(CC(C3)C1)C2	none
CCOC(=O)N1CCN(C(=O)COc2ccc(S(=O)(=O)NC3CCCCC3)cc2C)CC1	LEDGF integ inh 16 (no result: Casp6 inh) | IN multimer up inactive | TR-FRET interf inactive | IN-LEDGF confirm inactive
Cc1ccc(Nc2ncccc2C(=O)NCc2cccs2)c(C)c1	none (no result: Casp6 inh)
CCC(CC)C(=O)OCC(=O)NC12CC3CC(CC(C3)C1)C2	LEDGF integ inh 14 | IN multimer up inactive | TR-FRET interf inactive | IN-LEDGF confirm inactive
O=C1/C(=C/c2ccco2)SC(=S)N1C1CCS(=O)(=O)C1 (stereo unspecified)	LEDGF integ inh 48 | IN multimer up inactive | TR-FRET interf inactive | IN-LEDGF confirm 27
O=C(Cn1cncn1)NCc1ccc(Cl)cc1	LEDGF integ inh 19 (no result: Casp6 inh) | IN multimer up inactive | TR-FRET interf inactive | IN-LEDGF confirm inactive
O=C(/C(=N/N=C/c1ccc(O)c(O)c1O)c1ccccc1)c1ccccc1	LEDGF integ inh 14 | IN multimer up inactive | TR-FRET interf inactive | IN-LEDGF confirm 28
C=C1CC2C(=O)N(Cc3cc(OC)ccc3OC)C(C(=O)OCC)(C(=O)OCC)C1N2C(=O)OC(C)(C)C (stereo unspecified)	LEDGF integ inh 50 | IN multimer up inactive | TR-FRET interf inactive | IN-LEDGF confirm inactive
COc1ccc(-c2cc(=O)oc3c(C)c(OC(C)C(C)=O)ccc23)cc1 (stereo unspecified)	none
CC(C)(C)c1ccc(S(=O)(=O)/N=C2\C=C(NS(=O)(=O)c3ccccc3)C(=O)c3ccccc32)cc1	Casp6 inh 50, LEDGF integ inh 16 | IN multimer up inactive | TR-FRET interf inactive | IN-LEDGF confirm inactive
O=C(O)c1cccc(NS(=O)(=O)c2ccc3c(c2)C(=O)c2ccccc2C3=O)c1	none
O=C(COc1ccc(/C=N/NS(=O)(=O)c2ccccc2)cc1)Nc1cccc(Cl)c1	none (no result: Casp6 inh)
COc1cccc(C2/C(=C(\O)c3ccc4c(c3)OCCO4)C(=O)C(=O)N2CCN(C)C)c1 (stereo unspecified)	none (no result: Casp6 inh)
COc1cc(C(=O)N2CCCC(c3cc(C(=O)NCc4ccccc4)no3)C2)cc(OC)c1C (stereo unspecified)	none
Cc1nc2ccccc2nc1OCC(=O)Nc1ccccc1	LEDGF integ inh 17 | IN multimer up inactive | TR-FRET interf inactive | IN-LEDGF confirm inactive
CCOC(=O)C1(C)C=C(Nc2ccc(OC)cc2)C(=O)N1c1ccc(OC)cc1 (stereo unspecified)	none (no result: Casp6 inh)
COc1ccc(N=C2SC(CC(=O)Nc3cccc(Cl)c3)C(=O)N2Cc2ccco2)cc1 (stereo unspecified)	none (no result: Casp6 inh)
CCOC(=O)CNC(=O)CCCCCC(=O)NCC(=O)OCC	none (no result: Casp6 inh)
O=C(Nc1cccc(C2=NCCN2)c1)Nc1cccc(C2=NCCN2)c1	LEDGF integ inh 18 | IN multimer up inactive | TR-FRET interf inactive | IN-LEDGF confirm 18
CCOc1cccc(/C=N/NC(=S)Nc2ccccc2[N+](=O)[O-])c1O	none
C(=Nc1ccc(N2CCOCC2)cc1)c1c[nH]c2ccccc12	LEDGF integ inh 23 | IN multimer up inactive | TR-FRET interf inactive | IN-LEDGF confirm inactive
COC(=O)Cc1ccc(NC(=S)Nc2ccc(N3CCOCC3)cc2)cc1	LEDGF integ inh 14 | IN multimer up inactive | TR-FRET interf inactive | IN-LEDGF confirm inactive
O=c1oc(-c2cccs2)nc2sc3c(c12)CCC3	none
Cc1c(F)cccc1NC(=O)CCCCCC1NC(=O)NC1C (stereo unspecified)	LEDGF integ inh 78 | IN multimer up inactive | TR-FRET interf inactive | IN-LEDGF confirm 89
COc1ccc(OC)c(NC(=O)C2(C)CCN2Cc2ccc(OC)c3ccccc23)c1 (stereo unspecified)	none
Cc1ccc(S(=O)(=O)Nc2ccccc2)cc1C(=O)N1CCCC1	none
O=C1c2cccc3c2N(CCC3)C(=O)C1(F)c1ccccc1 (stereo unspecified)	LEDGF integ inh 14 | IN multimer up inactive | TR-FRET interf inactive | IN-LEDGF confirm inactive
CCCN(CC1CC1)C(=S)NC(=O)c1cc(Br)ccc1Cl	LEDGF integ inh 17 | IN multimer up inactive | TR-FRET interf inactive | IN-LEDGF confirm inactive
Cc1ccccc1OCCCN1CCOCC1	LEDGF integ inh 29 | IN multimer up inactive | TR-FRET interf inactive | IN-LEDGF confirm inactive
COc1ccc(N(C(C)C(=O)N/N=C/c2ccc(OC(C)C)cc2)S(C)(=O)=O)cc1 (stereo unspecified)	none
COc1cc(-c2cc(=O)c3c(O)c(OC)c(OC)c(O)c3o2)ccc1O	LEDGF integ inh 25 | IN multimer up 27 | TR-FRET interf inactive | IN-LEDGF confirm 22
COc1ccc(CC(=O)O/N=C(\N)Cc2cccc3ccccc23)cc1	LEDGF integ inh 14 | IN multimer up inactive | TR-FRET interf inactive | IN-LEDGF confirm inactive
COc1ccc(C2C(C(=O)c3ccco3)=C(O)C(=O)N2CCCn2ccnc2)c(OC)c1 (stereo unspecified)	none
